# Measurements from ChEMBL document CHEMBL1147950, “Polyphenols based on isoflavones as inhibitors of Helicobacter pylori urease” (Bioorg Med Chem, 2007).
# “And” between values parts separate entries of the source, which are not always exact repeats. Equal values may be shown once.
# Columns and labels:
# [1] = target: Urease subunit alpha/Urease subunit beta (Helicobacter pylori (strain ATCC 700392 / 26695) (Campylobacterpylori)) (UniProt P69996+P14916); assay: Inhibition of Helicobacter pylori ATCC 43504 urease at 400 ug/mL after 3 hrs pre-incubation
# Urease subunit alpha/Urease subunit beta (Helicobacter pylori (strain ATCC 700392 / 26695) (Campylobacterpylori)), sequence (P14916 whole entry, looked up): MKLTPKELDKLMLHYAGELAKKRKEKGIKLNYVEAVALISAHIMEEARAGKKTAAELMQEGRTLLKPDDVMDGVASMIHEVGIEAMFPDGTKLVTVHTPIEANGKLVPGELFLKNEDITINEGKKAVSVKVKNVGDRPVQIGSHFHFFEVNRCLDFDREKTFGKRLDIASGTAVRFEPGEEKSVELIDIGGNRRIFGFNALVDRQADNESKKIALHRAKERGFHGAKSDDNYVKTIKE
# Urease subunit alpha/Urease subunit beta (Helicobacter pylori (strain ATCC 700392 / 26695) (Campylobacterpylori)), sequence (P69996 whole entry, looked up): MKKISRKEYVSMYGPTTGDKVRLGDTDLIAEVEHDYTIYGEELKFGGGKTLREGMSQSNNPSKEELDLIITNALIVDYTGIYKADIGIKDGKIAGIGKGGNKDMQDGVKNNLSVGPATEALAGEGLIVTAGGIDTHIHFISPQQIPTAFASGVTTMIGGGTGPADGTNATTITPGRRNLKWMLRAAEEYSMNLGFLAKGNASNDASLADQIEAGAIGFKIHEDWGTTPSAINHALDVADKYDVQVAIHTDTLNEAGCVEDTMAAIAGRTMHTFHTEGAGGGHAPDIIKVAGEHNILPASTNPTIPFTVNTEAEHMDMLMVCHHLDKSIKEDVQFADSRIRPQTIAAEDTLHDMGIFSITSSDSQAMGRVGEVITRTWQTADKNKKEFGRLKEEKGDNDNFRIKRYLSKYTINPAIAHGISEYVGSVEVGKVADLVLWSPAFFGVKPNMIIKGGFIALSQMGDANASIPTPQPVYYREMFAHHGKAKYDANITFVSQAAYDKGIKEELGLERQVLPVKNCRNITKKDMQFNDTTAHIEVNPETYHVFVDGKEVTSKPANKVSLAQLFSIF
# Outline: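 Urease from H. pylori ATCC 43504 cultured 24 h at 37 °C in brucella broth with 10% heat-inactivated horse serum, microaerobic (5% O2, 10% CO2, 85% N2). 4 U enzyme preincubated with test compound 3 h at room temperature. Activity read as ammonia production by the indophenol method; percent inhibition recorded.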
# [2] = target: T1, Urease subunit alpha/Urease subunit beta (Helicobacter pylori (strain ATCC 700392 / 26695) (Campylobacterpylori), UniProt P69996); assay: Inhibition of Helicobacter pylori ATCC 43504 urease in presence of 0.4 mM 2-mercaptoethanol after 3 hrs pre-incubation
# T1 sequence (P69996 whole entry): as the sequence (P69996 whole entry, looked up) above
# T1 sequence (P14916 whole entry, further chain): as the sequence (P14916 whole entry, looked up) above
# Outline: (§1)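 Urease source: H. pylori ATCC 43504 grown 24 h at 37 °C, microaerobic (5% O2, 10% CO2, 85% N2), in brucella broth with 10% heat-inactivated horse serum. Enzyme (4 U) preincubated with test compound 3 h at room temperature. Ammonia production read by the indophenol method. IC50 values from triplicate measurements, reported as mean ± SD.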
# [3] = target: T1, Urease subunit alpha/Urease subunit beta; assay: Inhibition of Helicobacter pylori ATCC 43504 urease after 3 hrs pre-incubation; outline: as §1
# [4] = target: T1, Urease subunit alpha/Urease subunit beta; assay: Inhibition of Helicobacter pylori ATCC 43504 urease in presence of 0.4 mM dithiothreitol after 3 hrs pre-incubation; outline: as §1
Compound,inhibition [1],IC50 [2],IC50 [3],IC50 [4]
COc1c(O)cc(O)c(C(=O)Cc2ccc(O)cc2)c1O,17%,,,
COc1c(O)cc(O)c2c(=O)c(-c3ccc(O)cc3)coc12,23% and 36%,,,
O=C(Cc1ccc(O)cc1)c1ccc(O)c(O)c1O,51%,,,
O=C(Cc1ccc(O)cc1)c1ccc(O)c(O)c1,39%,,,
COc1ccc(CC(=O)c2ccc(O)cc2O)cc1,14%,,,
COc1ccc(CC(O)c2ccc(OC)c(OC)c2O)cc1 (configuration not stated),42%,,,
CC(=O)c1ccc(O)c(O)c1O,38%,,,
COc1ccc(CC(=O)c2ccc(O)c(O)c2O)cc1,44%,,,
CC(=O)c1ccc(O)c(O)c1,41%,,,
O=C(Cc1ccc(O)cc1)c1ccc(O)cc1O,16%,,,
O=c1c(-c2ccc(O)cc2)coc2c(O)c(O)ccc12,81.7%,> 1480 µM,140 µM,> 1480 µM
CC(=O)c1ccc(O)cc1O,14%,,,
CC(=O)NO [ACETOHYDROXAMIC ACID],,19 µM,17 µM,18 µM
Oc1ccc(CCc2ccc(O)c(O)c2O)cc1,94.5%,71 µM,30 µM,53 µM
